Shown are actives, neighbours in structure and some others; about 3.4% of the full set was active somewhere.
SIRT5 block: inhibitors of human sirtuin-5 desuccinylase. Q9NXA8. Purified SirT5, succinyl-peptide AMC, trypsin-coupled fluorescence. inhibition, % at 15 µM. hit rate 1.1% among 330,000; in the data active = inhibition above about 15%; inconclusive = no clear call, values can overlap the other calls
Ecoli rRNA inh: inhibits bacterial ribosomal RNA function over humanized ribosomes | E. coli WT GFP vs humanized-ribosome RFP mutants, fluorescence, 24 h; hits give low values; DMSO median 0, no signal -100 | GFP signal change (wild-type ribosome), % (no concentration beside the values) | hit rate 1.6% among 350,000;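 active = significant combined selectivity score with lowered wild-type GFP, culture density cut under 30%, mutant RFP and density less affected; inactive = any of these conditions unmet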
E-sel inducer: E-selectin induction on HUVECs | P16581 | HUVEC E-selectin immunofluorescence imaging; normalized: neutral wells 0, TNF-alpha wells 100 | activation, % at 7.58 µM | hit rate 0.37% among 260,000;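 active = mean E-selectin-positive cell signal at least 10% of the positive control, reached in at least 60% of replicates, without over 20% cell loss; inconclusive = no rule given, readout overlaps actives, possibly toxicity-flagged; inactive = the rest, including those meeting only one limit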
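Test system: HUVEC | Signal: Immunofluorescence imaging | Read-out: Percent E-selectin-positive cells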
S100A4 MyoIIA: inhibitors of human S100A4 binding to myosin IIA peptide; S100A4/TAMRA-MyoIIA peptide fluorescence polarization; P26447; hit rate 0.14% among 360,000; inhibition, % at 10.7 µM;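 active = mean inhibition of at least 70% across replicates, with every replicate also reaching that level; inconclusive = mean inhibition reaches 70% but some replicates fall short; inactive = mean inhibition below 70%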
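System – human S100A4 monomer protein, biochemical binding assay · Buffer or medium – Calcium-containing HEPES buffer, pH 7.2 · Timing – 5 min between mix addition and reading · Also added – TAMRA-labelled myosin IIA heavy-chain peptide probe, 5 nM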
AF4-AF9 inh: blocks AF4 peptide binding to human AF9; hit rate 0.47% among 350,000; P42568; inhibition, % at 10 µM; AlphaScreen, biotin-AF4 peptide binding to FLAG-AF9;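 active = every replicate reaching a set inhibition limit, whatever the replicate mean, cut at about 25% in these data; inconclusive = mean inhibition reaches that limit but some replicates miss it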;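 also: 0% = plate neutral control median and 100% = total signal loss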
ERAP1 inh: blocks human ERAP1 aminopeptidase activity; inhibition, % at 10.7 µM; hit rate 0.15% among 340,000; Q9NZ08; recombinant ERAP1, Leu-AMC fluorescence, 60 min; AID 652197;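 active = mean replicate inhibition of at least 30%, or all replicates individually reaching that 30% level; inactive = mean below 30% and not every replicate reaching it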;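 also: 0% = neutral control wells and 100% = L-leucinethiol positive control wells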
Numbers without * were called inactive; ? = inconclusive; . = not tested or not shown; ! = a repeat was not active.

SMILES | SIRT5 block | Ecoli rRNA inh | E-sel inducer | S100A4 MyoIIA | AF4-AF9 inh | ERAP1 inh
N#CC1=C(N)Oc2cc3c(cc2C1c1ccc(Cl)cc1)OCO3 (centres undefined) | 3 | -23* | . | -4 | 1 | -4
CC(=O)c1cccc(NC(=O)COC(=O)c2n[nH]c3ccccc23)c1 | -2 | -23* | . | 0 | -1 | -1
Cc1nn(-c2ccccc2)c(C)c1CN(C)C(=O)c1ccc(S(=O)(=O)NCc2ccco2)cc1 | -1 | -33* | . | 5 | 11 | 0
COc1ccc(C)cc1Nc1n[n+](-c2ccccc2)c(-c2c(OC)ccc3ccccc23)s1 | . | -35 | 0 | -1 | 40* | -2
CC(C)S(=O)(=O)C1=NSC2=NC(=O)/C(=C\c3ccc(-c4cccc(C(=O)O)c4)o3)C(=N)N21 | 21* | 4 | -2 | -8 | -2 | .
O=C1C=C(c2ccc3c(c2)OCO3)C[C@@H](c2ccc(F)cc2)C1 | . | -1 | 0 | 2 | 4 | 2
COc1ccc(N2C(=O)C3C(C2=O)C3(c2ccccc2)c2ccccc2)cc1 (centres undefined) | 1 | -20* | . | 4 | -1 | 0
C[C@H](CO)N1C[C@H](C)[C@@H](CN(C)Cc2ccc(C(=O)O)cc2)Oc2ccc(NS(=O)(=O)c3ccc(Cl)cc3)cc2C1=O | 24* | -1 | 0 | 15 | -1 | 0
CCCCOc1ccc(C(=O)NC2CCCCN(CCC)C2=O)cc1 (centres undefined) | . | 2 | 0 | 1 | . | -5
O=C(N[C@@H]1CC[C@H](CCNS(=O)(=O)c2ccccc2)O[C@@H]1CO)c1cnccn1 | -2 | 1 | -1 | 6 | 0 | -1
CN1CCN(CCCN2c3ccccc3Sc3ccc(Cl)cc32)CC1 | -6 | . | 1 | -6 | 36* | 5
C[C@@H](c1ccccc1)N1C[C@H](COCc2ccccc2)Oc2cc(N3CC[C@@H](N(C)C)C3)ccc2S1(=O)=O | -12 | -10 | 0 | -3 | 23 | 3
COc1cccc(Nc2nc(CN3CCOCC3)nc3sc4c(c23)CCCC4)c1 | 22* | -54 | 0 | 1 | 3 | -1
COc1ccc(S(=O)(=O)Nc2ccc3c(c2)CC(=O)N([C@H](C)CO)C[C@H](C)[C@@H](CN(C)C(=O)NC2CCCCC2)O3)cc1 | -5 | 1 | 53* | 3 | 1 | -2
O=C(COC(=O)c1ccc(O)cc1O)N=c1sccn1Cc1ccccc1Cl | -3 | -51 | . | -5 | 1 | -4
CCCC#Cc1cnc2c(c1)C(=O)N([C@@H](C)CO)C[C@@H](C)[C@H](CN(C)C(=O)C1CCC1)O2 | -2 | 0 | 0 | -17 | -1 | 1
C[C@H](O)[C@@H]1CN2CCc3c([nH]c4c(-c5ccccc5)cccc34)[C@@H]2C[C@@H]1N(C)C(=S)NCCc1ccccc1 | -2 | -30* | 0 | -13 | . | 1
Cc1ccc(-c2cnc3c(c2)C(=O)N([C@H](C)CO)C[C@H](C)[C@@H](CN(C)Cc2ccccc2F)O3)cc1 | 13*! | -1 | 0 | 5 | 2 | -5
COc1ccc([C@H]2CC(=O)c3c(O)cc(O)cc3O2)cc1O | 1 | -23* | 2 | -1 | -1 | 1
O=S(=O)(Nc1cccc(Br)c1)c1cccc2nsnc12 | -1 | -33* | 0 | 1 | 0 | 0
CNS(=O)(=O)c1cccc(C(=O)OCC(=O)NCc2ccccc2)c1 | 5 | 3 | . | 1 | . | 3
Cc1cc(C)cc(NC(=S)N2CCN(c3ccccn3)CC2)c1 | 4 | -22* | 0 | -38 | 2 | .
COc1ccc(CN2C[C@H](C)[C@@H](OC)CN(C)C(=O)c3ccc(NC(=O)c4nc5ccccc5s4)cc3OC[C@H]2C)cc1 | 6 | 2 | 0 | 13 | 3 | 1
c1ccc(CNc2ncnc3scc(-c4cccs4)c23)nc1 | -2 | -27* | 0 | 2 | -2 | 11
CCCCOC(=O)/C=C/c1c(C)[nH]c(=O)[nH]c1=O | -2 | -34* | 0 | 3 | 1 | 3
O=C(NCCCCNC(=O)C(F)(F)F)C(F)(F)F | -10 | 21 | 5 | 3 | 25* | 8
Cc1ccccc1-c1ccc([C@H]2[C@@H](CO)N3C(=O)CN(C(=O)c4ccccn4)C[C@@H]23)cc1 | 7 | -7 | 0 | 6 | 1 | .
